According to paper PMC7931394 (ACS Omega, 2021):
Peptide text beside a SMILES is read from it.

What was measured:
Assay type in all cases: physicochemical
[1] = Logarithmic fit of Tt against molar peptide concentration; conditions: pure water
Summary of the method: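 Tt for each peptide was obtained by turbidity at 400 nm in pure water at several concentrations, measured at least three times per concentration. Tt was plotted against the logarithm of molar peptide concentration and fitted as a logarithmic function. C37 was obtained by logarithmic extrapolation to Tt = 37 °C. The concentration needed at 50 °C was computed from formula (1).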

[2] = Turbidity measurement of temperature-dependent coacervation
Summary of the method: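 Peptides were dissolved in pure water at various concentrations. Turbidity at 400 nm was followed while the temperature was raised or lowered at 0.5 °C/min starting from 5 °C. Each concentration was run at least three times. Tt was taken as the temperature at which turbidity reached half its maximum.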

[3] = Scanning electron microscopy of aggregates; conditions: 0.10 mg/mL aqueous solution incubated at 50 °C for 3 h (Figure S6)
Summary of the method: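 Peptide in water at 0.1 mg/mL was incubated at 50 °C for 3 h, dropped on a cover glass and air-dried at 50 °C. The residue was rinsed gently three times with distilled water and air-dried again. Samples were platinum sputter-coated (5 nm) and imaged at 5.00 kV at 500× and 2000× magnification.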

concentration required to show coacervation at 50 °C ([1]; calculated with formula (1)) | C37 (peptide concentration to attain Tt at 37 °C) ([1]; logarithmic extrapolation of the Tt vs peptide concentration graph) [mM] | peptide concentration at which coacervation is exhibited / required ([2]; pure water, turbidity at 400 nm, 0.5 °C/min from 5 °C) | morphology by SEM [3] | coacervation (turbidity change on heating) ([2]; peptide 20–50 mg/mL in pure water, turbidity at 400 nm (Figure S2)) | SMILES
at least 8.09 mM | 11.7 | at least 20 mg/mL | spherical structures were not formed |  | CC(C)[C@H](NC(=O)CNC(=O)[C@@H]1CCCN1C(=O)[C@H](Cc1ccccc1)NC(=O)CNC(=O)[C@@H](NC(=O)CNC(=O)[C@@H]1CCCN1C(=O)[C@H](Cc1ccccc1)NC(=O)CNC(=O)[C@@H](NC(=O)CNC(=O)[C@@H]1CCCN1C(=O)[C@H](Cc1ccccc1)NC(=O)CNC(=O)[C@@H](NC(=O)CNC(=O)[C@@H]1CCCN1C(=O)[C@H](Cc1ccccc1)NC(=O)CNC(=O)[C@@H](NC(=O)CNC(=O)[C@@H]1CCCN1C(=O)[C@@H](N)Cc1ccccc1)C(C)C)C(C)C)C(C)C)C(C)C)C(=O)NCC(N)=O [F5, H-(FPGVG)5-NH2] (H-FPGVGFPGVGFPGVGFPGVGFPGVG-NH2)
 |  |  |  | no coacervation | CC(C)[C@H](NC(=O)CNC(=O)[C@@H]1CCCN1C(=O)[C@H](Cc1ccccc1)NC(=O)CNC(=O)[C@@H](NC(=O)CNC(=O)[C@@H]1CCCN1C(=O)[C@H](Cc1ccccc1)NC(=O)CNC(=O)[C@@H](NC(=O)CNC(=O)[C@@H]1CCCN1C(=O)[C@@H](N)Cc1ccccc1)C(C)C)C(C)C)C(=O)NCC(N)=O [F3, H-(FPGVG)3-NH2] (H-FPGVGFPGVGFPGVG-NH2)
